Laboratory results as given in ChEMBL document CHEMBL1123688, “Synthesis of 7,12-dihydropyrido[3,4-b:5,4-b']diindoles. A novel class of rigid, planar benzodiazepine receptor ligands” (J Med Chem, 1987).
The source made the active and inactive calls. The calls are words filed in the database; no cut-off is given here.

Legend:
Mus musculus [1] = test: Antagonism of Diazepam (2.5 mg/kg) anticonvulsant effect in mice treated with (pentylenetetrazole) PTZ (80 mg/kg); assay type: functional
How it was run: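 Adult male NIH-colony mice (20-25 g), groups of 10, got graded ip doses of test agent or vehicle (0.1 mL). Diazepam 2.5 mg/kg ip followed 15 min later, then PTZ 80 mg/kg 15 min after that. Score: tonic-clonic convulsions. ED50 = dose that blocks diazepam's anticonvulsant effect in 50% of mice.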

[2] = biological target: GABA-A receptor; anion channel; test: Inhibition of [3H]-diazepam binding to GABA-A benzodiazepine receptor of rat cerebral cortical membranes; assay type: cell membranes, Membrane
Mus musculus [3] = test: Convulsant effect in mice treated with subconvulsant (pentylenetetrazole) PTZ (40 mg/kg); assay type: functional
Mus musculus [4] = species on record: Mus musculus; test: In vitro ability to induce convulsions in mice
Mus musculus [5] = test: Protection of mice against maximal electroshock (MES)-induced convulsions after administration of 38 mg/kg; assay type: functional
Mus musculus [6] = test: Convulsant effect in mice treated with subconvulsant (pentylenetetrazole) PTZ (40 mg/kg), ineffective at 30 mg/kg; assay type: functional, organism-based; design: dose 30 mg/kg

| SMILES | ED50 (Mus musculus [1]) [mg/kg] | IC50 [2] [nM] | other results |
| --- | --- | --- | --- |
| c1ccc2c(c1)[nH]c1c2ncc2[nH]c3ccccc3c21 | 21.3 | 4 | ED50 (Mus musculus [3]): 15.1 mg/kg |
| COc1ccc2[nH]c3c4c5ccccc5nc-4c[nH]c3c2c1 |  | 890 |  |
| CN1C(=O)CN=C(c2ccccc2)c2cc(Cl)ccc21 [DIAZEPAM] |  |  | ED50 (Mus musculus [4]): 3.4 mg/kg; Survivors (Mus musculus [5]): 100% |
| Fc1ccc2[nH]c3c4c5ccccc5nc-4c[nH]c3c2c1 | 24 | 16 | ED50 (Mus musculus [6]): inactive |
| COc1ccc2c(c1)[nH]c1c2ncc2[nH]c3ccccc3c21 | 3.9 | 8 | ED50 (Mus musculus [3]): 7 mg/kg |
| Clc1ccc2[nH]c3c4c5ccccc5nc-4c[nH]c3c2c1 |  | 2150 |  |
| Clc1cccc2[nH]c3c4c5ccccc5nc-4c[nH]c3c12 |  | 715 |  |
| Clc1cccc2c1[nH]c1c3c4ccccc4nc-3c[nH]c12 |  | 80 |  |
| Clc1ccc2c(c1)[nH]c1c2ncc2[nH]c3ccccc3c21 | 2.5 | 10 | ED50 (Mus musculus [6]): inactive |
| Fc1ccc2c(c1)[nH]c1c3c4ccccc4nc-3c[nH]c12 |  | 7 |  |
| Fc1cccc2c1[nH]c1c3c4ccccc4nc-3c[nH]c12 |  | 12 |  |
